Test results: ChEMBL document CHEMBL3627638, “Mixed up minor groove binders: Convincing A·T specific compounds to recognize a G·C base pair” (Bioorg Med Chem Lett, 2015)
Calls of active or inactive are those of the source. The rule behind the calls is not given here.

Key:
[1] = system: Nucleic Acid; assay: Binding affinity to hairpin oligomer duplex A4GT4 DNA (unknown origin) at 4:1 drug/DNA ratio by ESI mass spectrometry; format: nucleic-acid assay; conditions: Homo sapiens
Method in brief: (§1)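 Competition ESI-MS run on a mixture of DNA sequences with a pure GC sequence as non-binding internal standard. Ligand was titrated at 1:1, 2:1 and 4:1 mole ratios to each single sequence (e.g. 10 μM ligand to 5 μM DNA). Relative peak intensities of free DNA and ligand-DNA complexes were compared.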

[2] = system: Nucleic Acid; assay: Binding affinity to hairpin oligomer duplex A4T4 DNA (unknown origin) at 4:1 drug/DNA ratio by ESI mass spectrometry; format: nucleic-acid assay; conditions: Homo sapiens; method in brief: as §1
[3] = system: Nucleic Acid; assay: Binding affinity to hairpin oligomer duplex A4GCT4 DNA (unknown origin) by ESI mass spectrometry; format: nucleic-acid assay; conditions: Homo sapiens
[4] = system: Nucleic Acid; assay: Binding affinity to hairpin oligomer duplex A4GCT4 DNA (unknown origin) assessed as change in melting temperature at 2:1 drug/DNA ratio by spectrophotometry; format: nucleic-acid assay
[5] = system: Nucleic Acid; assay: Binding affinity to hairpin oligomer duplex A4T4 DNA (unknown origin) assessed as change in melting temperature at 2:1 drug/DNA ratio by spectrophotometry; format: nucleic-acid assay
[6] = system: Nucleic Acid; assay: Binding affinity to hairpin oligomer duplex A4GT4 DNA (unknown origin) assessed as change in melting temperature at 2:1 drug/DNA ratio by spectrophotometry; format: nucleic-acid assay
[7] = system: DNA; assay: Binding affinity to A4CT4-A4GT4 DNA fragment (unknown origin) by DNaseI footprinting analysis; format: nucleic-acid assay; conditions: Homo sapiens
[8] = system: DNA; assay: Binding affinity to AATTCAATT-AATTGAATT DNA fragment (unknown origin) by DNaseI footprinting analysis; format: nucleic-acid assay; conditions: Homo sapiens
[9] = system: DNA; assay: Binding affinity to AATTGCAATT-AATTGCAATT DNA fragment (unknown origin) by DNaseI footprinting analysis; format: nucleic-acid assay; conditions: Homo sapiens
[10] = system: Nucleic Acid; assay: Binding affinity to biotinylated-hairpin oligomer duplex A4GCT4 DNA (unknown origin) by surface plasmon resonance method; format: nucleic-acid assay; conditions: Homo sapiens
[11] = biological target: Nucleic Acid; assay: Binding affinity to biotinylated-hairpin oligomer duplex A4IT4 DNA (unknown origin) by surface plasmon resonance method; format: nucleic-acid assay, Homo sapiens
Method in brief: (§2)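 SPR sensorgrams recorded for ligand injected over immobilized hairpin DNA at a concentration series: 2, 3, 5, 7, 10 and 15 nM for A4GT4, higher concentrations for A4IT4 and A4T4.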

[12] = system: Nucleic Acid; assay: Binding affinity to biotinylated-hairpin oligomer duplex A4T4 DNA (unknown origin) by surface plasmon resonance method; format: nucleic-acid assay; conditions: Homo sapiens; method in brief: as §2
[13] = biological target: Nucleic Acid; assay: Binding affinity to biotinylated-hairpin oligomer duplex A4GT4 DNA (unknown origin) by surface plasmon resonance method in presence of 0.1 M Na+ ion; format: nucleic-acid assay, Homo sapiens; method in brief: as §2
[14] = system: Nucleic Acid; assay: Binding affinity to hairpin oligomer duplex A4GT4 DNA (unknown origin) by circular dichroism method; format: nucleic-acid assay; conditions: Homo sapiens
Method in brief: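 Ligand titrated incrementally into the DNA, with CD spectra followed in the DNA region (230 to 290 nm).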

Compound	Activity [1]	Activity [2]	Activity [3]	ΔTm [4]	ΔTm [5]	ΔTm [6]	Activity [7]	Activity [8]	Activity [9]	Activity [10]	Kd [11]	Activity [12]	Kd [13]	Activity [14]
N=C(N)c1ccc2nc(-c3ccc(-c4cccc(-c5ccc(-c6nc7ccc(C(=N)N)cc7[nH]6)cc5)n4)cc3)[nH]c2c1	Active	Active	inactive	5 °C	24 °C	19 °C	–	–	–	–	–	–	–	–
N=C(N)c1ccc2nc(-c3ccc(OCc4cccc(COc5ccc(-c6nc7ccc(C(=N)N)cc7[nH]6)cc5)c4)cc3)[nH]c2c1	Active	Active	inactive	< 1 °C	21 °C	17 °C	Active	Active	Active	–	–	–	–	–
N=C(N)c1ccc2nc(-c3ccc(OCc4cccc(COc5ccc(-c6nc7ccc(C(=N)N)cc7[nH]6)cc5)n4)cc3)[nH]c2c1	Active	–	inactive	8 °C	15 °C	22 °C	Active	Active	inactive	inactive	1.2 nM	Active	0.015 nM	Active
CN1CCN(c2ccc3nc(-c4ccc(OCc5cccc(COc6ccc(-c7nc8ccc(N9CCN(C)CC9)cc8[nH]7)cc6)n5)cc4)[nH]c3c2)CC1	–	–	–	6 °C	14 °C	19 °C	–	–	–	–	–	–	–	–
